Results published in the RNAGym collection of RNA variant scans (doi:10.1002/anie.201605470).

B1: Osa-1-4 twister ribozyme (parent)
chain: CCGCCUAACACUGCCAAUGCCGGUCCCAAGCCCGGAUAAAAGUGGAGGGGGCGG

Variants of: B1
Experiment: self-cleavage, relative activity (ratio to wild type); higher = more cleavage; co-transcriptional
Summary of the method: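 A DNA template was synthesised for a 54-nucleotide twister ribozyme from Oryza sativa, with 97 % wild-type base and 1 % of each other base at each of the 48 positions downstream of the cleavage site. The ribozyme cleaved itself co-transcriptionally during 2 h of in vitro transcription at 37 °C. Reverse transcription with a template-switching oligonucleotide, PCR amplification and deep sequencing followed, and cleavage status came from reads with or without upstream sequence. Relative activity is the fraction cleaved normalised to wild type.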

Variant | self-cleavage
CCGCCUAACAAUGCCAAUGCCGGUCCCAAGCCCGGAUAUAAGUGGAGGGGGCGG [A39U C11A] | 0.38
CCGCCUAACAGUGCCAAUGCCGGUCCCAAGCCCGGAUAUAAGUGGAGGGGGCGG [A39U C11G] | 0.24
CCGCCUAACAUUGCCAAUGCCGGUCCCAAGCCCGGAUAUAAGUGGAGGGGGCGG [A39U C11U] | 0.89
CCGCCUAACACUGACAAUGCCGGUCCCAAGCCCGGAUAUAAGUGGAGGGGGCGG [A39U C14A] | 0.09
CCGCCUAACACUGGCAAUGCCGGUCCCAAGCCCGGAUAUAAGUGGAGGGGGCGG [A39U C14G] | 0.12
CCGCCUAACACUGUCAAUGCCGGUCCCAAGCCCGGAUAUAAGUGGAGGGGGCGG [A39U C14U] | 0.17
CCGCCUAACACUGCAAAUGCCGGUCCCAAGCCCGGAUAUAAGUGGAGGGGGCGG [A39U C15A] | 0.24
CCGCCUAACACUGCGAAUGCCGGUCCCAAGCCCGGAUAUAAGUGGAGGGGGCGG [A39U C15G] | 0.23
CCGCCUAACACUGCUAAUGCCGGUCCCAAGCCCGGAUAUAAGUGGAGGGGGCGG [A39U C15U] | 0.56
CCGCCUAACACUGCCAAUGACGGUCCCAAGCCCGGAUAUAAGUGGAGGGGGCGG [A39U C20A] | 0.84
CCGCCUAACACUGCCAAUGGCGGUCCCAAGCCCGGAUAUAAGUGGAGGGGGCGG [A39U C20G] | 0.09
CCGCCUAACACUGCCAAUGUCGGUCCCAAGCCCGGAUAUAAGUGGAGGGGGCGG [A39U C20U] | 0.96
CCGCCUAACACUGCCAAUGCAGGUCCCAAGCCCGGAUAUAAGUGGAGGGGGCGG [A39U C21A] | 0.38
CCGCCUAACACUGCCAAUGCGGGUCCCAAGCCCGGAUAUAAGUGGAGGGGGCGG [A39U C21G] | 0.07
CCGCCUAACACUGCCAAUGCUGGUCCCAAGCCCGGAUAUAAGUGGAGGGGGCGG [A39U C21U] | 0.99
CCGCCUAACACUGCCAAUGCCGGUACCAAGCCCGGAUAUAAGUGGAGGGGGCGG [A39U C25A] | 0.06
CCGCCUAACACUGCCAAUGCCGGUGCCAAGCCCGGAUAUAAGUGGAGGGGGCGG [A39U C25G] | 0.07
CCGCCUAACACUGCCAAUGCCGGUUCCAAGCCCGGAUAUAAGUGGAGGGGGCGG [A39U C25U] | 0.45
CCGCCUAACACUGCCAAUGCCGGUCACAAGCCCGGAUAUAAGUGGAGGGGGCGG [A39U C26A] | 0.04
CCGCCUAACACUGCCAAUGCCGGUCGCAAGCCCGGAUAUAAGUGGAGGGGGCGG [A39U C26G] | 0.11
CCGCCUAACACUGCCAAUGCCGGUCUCAAGCCCGGAUAUAAGUGGAGGGGGCGG [A39U C26U] | 0.54
CCGCCUAACACUGCCAAUGCCGGUCCAAAGCCCGGAUAUAAGUGGAGGGGGCGG [A39U C27A] | 0.12
CCGCCUAACACUGCCAAUGCCGGUCCGAAGCCCGGAUAUAAGUGGAGGGGGCGG [A39U C27G] | 0.09
CCGCCUAACACUGCCAAUGCCGGUCCUAAGCCCGGAUAUAAGUGGAGGGGGCGG [A39U C27U] | 0.12

Variant | self-cleavage
CCGCCUAACACUGCCAAUGCCGGUCCCAAGACCGGAUAUAAGUGGAGGGGGCGG [A39U C31A] | 0.03
CCGCCUAACACUGCCAAUGCCGGUCCCAAGGCCGGAUAUAAGUGGAGGGGGCGG [A39U C31G] | 0.08
CCGCCUAACACUGCCAAUGCCGGUCCCAAGUCCGGAUAUAAGUGGAGGGGGCGG [A39U C31U] | 0.67
CCGCCUAACACUGCCAAUGCCGGUCCCAAGCACGGAUAUAAGUGGAGGGGGCGG [A39U C32A] | 0.08
CCGCCUAACACUGCCAAUGCCGGUCCCAAGCGCGGAUAUAAGUGGAGGGGGCGG [A39U C32G] | 0.1
CCGCCUAACACUGCCAAUGCCGGUCCCAAGCUCGGAUAUAAGUGGAGGGGGCGG [A39U C32U] | 0.11
CCGCCUAACACUGCCAAUGCCGGUCCCAAGCCAGGAUAUAAGUGGAGGGGGCGG [A39U C33A] | 0.09
CCGCCUAACACUGCCAAUGCCGGUCCCAAGCCGGGAUAUAAGUGGAGGGGGCGG [A39U C33G] | 0.07
CCGCCUAACACUGCCAAUGCCGGUCCCAAGCCUGGAUAUAAGUGGAGGGGGCGG [A39U C33U] | 0.52
CCGCCUAACACUGCCAAUGCCGGUCCCAAGCCCGGAUAUAAGUGGAGGGGGAGG [A39U C52A] | 0.96
CCGCCUAACACUGCCAAUGCCGGUCCCAAGCCCGGAUAUAAGUGGAGGGGGGGG [A39U C52G] | 1.01
CCGCCUAACACUGCCAAUGCCGGUCCCAAGCCCGGAUAUAAGUGGAGGGGGUGG [A39U C52U] | 1
CCGCCUAACACUACCAAUGCCGGUCCCAAGCCCGGAUAUAAGUGGAGGGGGCGG [A39U G13A] | 0.05
CCGCCUAACACUCCCAAUGCCGGUCCCAAGCCCGGAUAUAAGUGGAGGGGGCGG [A39U G13C] | 0.03
CCGCCUAACACUUCCAAUGCCGGUCCCAAGCCCGGAUAUAAGUGGAGGGGGCGG [A39U G13U] | 0.02
CCGCCUAACACUGCCAAUACCGGUCCCAAGCCCGGAUAUAAGUGGAGGGGGCGG [A39U G19A] | 0.35
CCGCCUAACACUGCCAAUCCCGGUCCCAAGCCCGGAUAUAAGUGGAGGGGGCGG [A39U G19C] | 0.07
CCGCCUAACACUGCCAAUUCCGGUCCCAAGCCCGGAUAUAAGUGGAGGGGGCGG [A39U G19U] | 0.11
CCGCCUAACACUGCCAAUGCCAGUCCCAAGCCCGGAUAUAAGUGGAGGGGGCGG [A39U G22A] | 0.93
CCGCCUAACACUGCCAAUGCCCGUCCCAAGCCCGGAUAUAAGUGGAGGGGGCGG [A39U G22C] | 0.06
CCGCCUAACACUGCCAAUGCCUGUCCCAAGCCCGGAUAUAAGUGGAGGGGGCGG [A39U G22U] | 0.67
CCGCCUAACACUGCCAAUGCCGAUCCCAAGCCCGGAUAUAAGUGGAGGGGGCGG [A39U G23A] | 0.26
CCGCCUAACACUGCCAAUGCCGCUCCCAAGCCCGGAUAUAAGUGGAGGGGGCGG [A39U G23C] | 0.06
CCGCCUAACACUGCCAAUGCCGUUCCCAAGCCCGGAUAUAAGUGGAGGGGGCGG [A39U G23U] | 0.05
